Data as given in ChEMBL document CHEMBL4350954, “Identification of Thienopyrimidine Scaffold as an Inhibitor of the ABC Transport Protein ABCC1 (MRP1) and Related Transporters Using a Combined Virtual Screening Approach” (J Med Chem, 2019).

Legend:
[1] = target: T1, Broad substrate specificity ATP-binding cassette transporter ABCG2 (Homo sapiens, UniProt Q9UNQ0); experiment: Inhibition of ABCG2 (unknown origin) expressed in MDCK2 cells co-expressing BCRP (unknown origin) assessed as effect on pheophorbide A accumulation pre-incubated for 20 mins followed by pheophorbide A addition and measured after 120 mins by flow cytometric analysis; assay type: cell-based
T1 sequence (Q9UNQ0 whole entry): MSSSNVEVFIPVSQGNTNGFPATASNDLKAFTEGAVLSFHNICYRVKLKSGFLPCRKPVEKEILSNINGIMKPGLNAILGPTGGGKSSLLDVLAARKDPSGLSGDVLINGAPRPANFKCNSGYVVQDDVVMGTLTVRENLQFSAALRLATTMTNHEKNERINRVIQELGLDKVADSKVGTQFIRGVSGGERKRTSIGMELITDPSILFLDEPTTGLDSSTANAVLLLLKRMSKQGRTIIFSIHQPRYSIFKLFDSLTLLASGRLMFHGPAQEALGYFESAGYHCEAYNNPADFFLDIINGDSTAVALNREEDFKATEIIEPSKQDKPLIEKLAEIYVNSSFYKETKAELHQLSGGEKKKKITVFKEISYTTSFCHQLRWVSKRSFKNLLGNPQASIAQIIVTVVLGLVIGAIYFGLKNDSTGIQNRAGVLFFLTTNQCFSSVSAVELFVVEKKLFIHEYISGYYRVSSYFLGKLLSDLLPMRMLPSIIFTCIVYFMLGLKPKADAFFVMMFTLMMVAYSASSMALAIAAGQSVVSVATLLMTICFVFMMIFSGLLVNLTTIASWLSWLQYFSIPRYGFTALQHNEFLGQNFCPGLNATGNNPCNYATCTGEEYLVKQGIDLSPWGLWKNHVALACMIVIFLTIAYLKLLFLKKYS
In short: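 Pheophorbide A accumulation assay in ABCG2-transfected MDCK II BCRP cells. Ko143 at 10 µM set 100% and no compound set 0%. Screening was at 10 µM; compounds reaching >20% (+SEM) got IC50 curves constrained to the Ko143 maximum at 10 µM. Values are reported as mean ± SEM.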

[2] = target: T1, Broad substrate specificity ATP-binding cassette transporter ABCG2; experiment: (§1) Reversal of ABCG2 (unknown origin)-mediated multidrug resistance in MDCK2 cells co-expressing BCRP (unknown origin) assessed as resistance factor by measuring [GI50(resistant cell line without or with compound)/ GI50(sensitive cell line)] at 1 uM incubated for 72 hrs by MTT assay (reference value: 27); assay type: cell-based
[3] = target: T1, Broad substrate specificity ATP-binding cassette transporter ABCG2; experiment: Reversal of ABCG2-mediated multidrug resistance in human MCF-7/MX cells assessed as resistance factor by measuring [GI50(resistant cell line without or with compound)/ GI50(sensitive cell line)] at 5 uM incubated for 72 hrs by MTT assay (reference value: 789); assay type: cell-based
[4] = tested on: ABCC1 (MRP1); experiment: Therapeutic index, ratio of GI50 for human H69AR cells to IC50 for ABCC1 in human H69AR cells; assay type: toxicity, cell-based; conditions: read-out: TI
In short: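 Therapeutic ratio = GI50 from the MTT cytotoxicity assay / IC50 from the inhibition assay in the same cell line. The cell lines were H69AR (calcein AM, ABCC1), A2780/ADR (calcein AM, ABCB1) and MDCK II BCRP (pheophorbide A, ABCG2).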

[5] = target: T2, Multidrug resistance-associated protein 1 (Homo sapiens, UniProt P33527); experiment: Reversal of ABCC1-mediated multidrug resistance in human H69AR cells assessed as resistance factor by measuring [GI50(resistant cell line without or with compound)/ GI50(sensitive cell line)] at 10 uM incubated for 72 hrs by MTT assay (reference value: 8.2); assay type: cell-based
T2 sequence (P33527 whole entry): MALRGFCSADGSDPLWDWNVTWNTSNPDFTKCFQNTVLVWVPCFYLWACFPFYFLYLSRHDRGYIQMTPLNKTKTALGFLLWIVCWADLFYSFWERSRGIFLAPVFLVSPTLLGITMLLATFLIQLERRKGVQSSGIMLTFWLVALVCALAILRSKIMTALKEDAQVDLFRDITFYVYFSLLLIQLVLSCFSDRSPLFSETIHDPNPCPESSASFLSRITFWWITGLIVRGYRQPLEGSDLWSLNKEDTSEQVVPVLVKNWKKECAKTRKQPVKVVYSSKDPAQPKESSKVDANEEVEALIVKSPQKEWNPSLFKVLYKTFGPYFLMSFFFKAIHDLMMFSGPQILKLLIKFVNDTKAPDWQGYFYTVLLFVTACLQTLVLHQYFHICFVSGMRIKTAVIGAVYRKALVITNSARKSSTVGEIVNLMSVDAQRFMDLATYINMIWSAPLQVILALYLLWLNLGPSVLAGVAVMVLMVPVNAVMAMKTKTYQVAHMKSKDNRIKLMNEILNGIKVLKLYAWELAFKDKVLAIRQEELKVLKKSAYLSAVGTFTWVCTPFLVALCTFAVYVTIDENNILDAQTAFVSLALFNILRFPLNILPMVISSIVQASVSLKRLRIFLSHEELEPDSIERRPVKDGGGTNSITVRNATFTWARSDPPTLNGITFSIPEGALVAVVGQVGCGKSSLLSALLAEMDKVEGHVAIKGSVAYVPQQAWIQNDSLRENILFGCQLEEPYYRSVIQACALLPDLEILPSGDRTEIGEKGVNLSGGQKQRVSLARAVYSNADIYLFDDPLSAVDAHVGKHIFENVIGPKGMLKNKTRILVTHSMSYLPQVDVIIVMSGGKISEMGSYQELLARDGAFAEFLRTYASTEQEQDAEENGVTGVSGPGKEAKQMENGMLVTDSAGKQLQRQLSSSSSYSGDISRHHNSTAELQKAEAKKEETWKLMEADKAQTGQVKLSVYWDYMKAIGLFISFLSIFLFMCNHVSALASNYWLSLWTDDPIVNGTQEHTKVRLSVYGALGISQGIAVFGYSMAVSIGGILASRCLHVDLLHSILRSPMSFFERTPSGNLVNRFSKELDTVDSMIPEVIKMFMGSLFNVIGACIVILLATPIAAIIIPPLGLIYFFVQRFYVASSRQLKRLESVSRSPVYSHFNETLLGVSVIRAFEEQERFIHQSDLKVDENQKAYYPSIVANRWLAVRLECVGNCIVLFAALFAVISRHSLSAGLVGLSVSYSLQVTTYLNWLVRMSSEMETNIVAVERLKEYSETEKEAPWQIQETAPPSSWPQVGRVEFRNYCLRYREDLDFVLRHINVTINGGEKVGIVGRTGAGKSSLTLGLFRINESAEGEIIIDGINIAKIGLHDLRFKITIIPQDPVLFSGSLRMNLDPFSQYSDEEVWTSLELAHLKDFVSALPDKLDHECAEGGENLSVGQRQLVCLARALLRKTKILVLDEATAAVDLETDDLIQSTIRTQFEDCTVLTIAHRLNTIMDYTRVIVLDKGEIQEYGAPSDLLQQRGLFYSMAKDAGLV

[6] = target: T2, Multidrug resistance-associated protein 1; experiment: Competitive inhibition of ABCC1-mediated calcein-AM transport in human H69AR cells at 0.316 to 1.78 uM by Lineweaver-Burk plot analysis; assay type: cell-based
In short: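 Kinetic study of calcein AM transport by Lineweaver-Burk analysis. ABCC1 was studied in H69AR cells with calcein AM at 0.25, 0.3, 0.45, 0.6 and 0.8 µM and inhibitor at 0.316, 0.562, 1.00 and 1.78 µM plus a zero control. ABCB1 was studied in A2780/ADR cells with calcein AM at 0.2–0.8 µM and inhibitor at 0.056, 0.100, 0.178 and 0.316 µM plus a zero control.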

[7] = target: ABCC1 (MRP1) (Homo sapiens, UniProt P33527); experiment: Inhibition of ABCC1 in human H69AR cells at 10 uM preincubated for 30 mins followed by calcein-AM addition measured at 60 secs time interval by fluorescence assay relative to control; assay type: cell-based; conditions: probe calcein-AM
ABCC1 (MRP1) (Homo sapiens, UniProt P33527), sequence (P33527 whole entry): as above
In short: (§2)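 Calcein AM accumulation assay in H69AR small-cell lung cancer cells, which express only ABCC1. Inhibited efflux lets calcein AM build up intracellularly, where esterases cleave it to fluorescent calcein. The screen used 10 µM, scaled to a standard ABCC1 inhibitor at 10 µM as 100%. Hits reaching ≥20% inhibition (+SEM) went on to IC50 curves, constrained to that 100% maximum. Values are means of ≥3 independent experiments in duplicate ± SEM.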

[8] = target: T3, ATP-dependent translocase ABCB1 (Homo sapiens, UniProt P08183); experiment: as §1, with “ABCB1” for “ABCG2”, “MDR1” for “BCRP”, “10” for “1”, “17)” for “27)”; assay type: cell-based
T3 sequence (P08183 whole entry): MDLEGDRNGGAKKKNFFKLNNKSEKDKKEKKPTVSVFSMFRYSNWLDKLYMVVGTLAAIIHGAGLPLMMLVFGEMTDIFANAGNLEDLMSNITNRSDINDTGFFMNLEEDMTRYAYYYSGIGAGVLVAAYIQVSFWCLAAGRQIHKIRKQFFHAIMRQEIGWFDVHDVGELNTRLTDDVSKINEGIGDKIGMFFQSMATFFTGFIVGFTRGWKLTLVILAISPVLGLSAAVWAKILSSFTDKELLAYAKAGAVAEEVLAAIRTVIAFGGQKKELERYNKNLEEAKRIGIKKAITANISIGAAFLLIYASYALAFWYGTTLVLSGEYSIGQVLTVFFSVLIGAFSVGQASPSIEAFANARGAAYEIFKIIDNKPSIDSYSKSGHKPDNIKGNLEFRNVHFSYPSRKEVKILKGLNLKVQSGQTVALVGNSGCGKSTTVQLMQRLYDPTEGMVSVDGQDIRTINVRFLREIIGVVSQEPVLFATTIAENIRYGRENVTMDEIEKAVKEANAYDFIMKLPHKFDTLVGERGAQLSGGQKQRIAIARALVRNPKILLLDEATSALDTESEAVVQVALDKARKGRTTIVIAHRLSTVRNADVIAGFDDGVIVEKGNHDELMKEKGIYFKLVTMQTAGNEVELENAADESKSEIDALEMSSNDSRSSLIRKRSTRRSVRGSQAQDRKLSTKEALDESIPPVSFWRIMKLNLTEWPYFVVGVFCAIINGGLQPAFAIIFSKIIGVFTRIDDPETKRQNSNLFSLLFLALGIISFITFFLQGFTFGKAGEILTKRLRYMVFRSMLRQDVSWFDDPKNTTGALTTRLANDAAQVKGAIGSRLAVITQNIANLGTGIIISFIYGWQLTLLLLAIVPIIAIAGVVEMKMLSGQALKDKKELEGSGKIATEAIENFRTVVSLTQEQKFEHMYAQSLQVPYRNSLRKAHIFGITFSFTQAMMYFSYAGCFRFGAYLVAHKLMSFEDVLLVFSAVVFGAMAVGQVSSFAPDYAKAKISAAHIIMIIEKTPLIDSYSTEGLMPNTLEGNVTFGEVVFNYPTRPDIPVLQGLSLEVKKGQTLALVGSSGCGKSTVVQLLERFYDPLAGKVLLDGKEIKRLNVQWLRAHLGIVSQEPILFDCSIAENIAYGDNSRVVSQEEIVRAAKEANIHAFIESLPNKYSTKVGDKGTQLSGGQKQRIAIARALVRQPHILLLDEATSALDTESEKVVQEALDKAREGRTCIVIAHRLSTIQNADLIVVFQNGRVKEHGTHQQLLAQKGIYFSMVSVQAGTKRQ
In short: (§3)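 MDR reversal assay with daunorubicin at 10 nM–10 µM, alone or with test compound at 0.5, 1, 5 or 10 µM. Resistant cells were ABCB1-overexpressing A2780/ADR or MDCK II MDR1, with sensitive A2780 or MDCK II cells as comparators. Resistance factor = resistant GI50 / sensitive GI50. EC50 was derived from resistance factors versus modulator concentration. Values are from ≥3 experiments in duplicate ± SEM.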

[9] = target: T2, Multidrug resistance-associated protein 1; experiment: as §1, with “ABCC1” for “ABCG2”, “MRP1” for “BCRP”, “10” for “1”, “7)” for “27)”; assay type: cell-based
[10] = Growth inhibition of human A2780/ADR cells incubated for 72 hrs by MTT assay; assay type: cell-based
In short: (§4)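 MTT-based cytotoxicity assay giving GI50 of the compound alone in each listed parental, selected or transfected cell line.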

[11] = target: T2, Multidrug resistance-associated protein 1; experiment: Inhibition of ABCC1 in human H69AR cells preincubated for 30 mins followed by calcein-AM addition measured at 60 secs time interval by fluorescence assay; assay type: cell-based; in short: as §2
[12] = target: T2, Multidrug resistance-associated protein 1; experiment: as §1, with “ABCC1” for “ABCG2”, “MRP1” for “BCRP”, “0.5” for “1”, “7)” for “27)”; assay type: cell-based
[13] = Growth inhibition of MDCK2 cells incubated for 72 hrs by MTT assay; assay type: cell-based, Canis lupus familiaris, MDCK-II; conditions: dog; in short: as §4
[14] = target: T1, Broad substrate specificity ATP-binding cassette transporter ABCG2; experiment: Non-competitive inhibition of ABCG2 (unknown origin)-mediated pheophorbide A transport in MDCK2 cells co-expressing BCRP (unknown origin) at 0.178 to 1 uM by Lineweaver-Burk plot analysis; assay type: cell-based
In short: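 Lineweaver-Burk kinetics of ABCG2-mediated pheophorbide A transport in transfected MDCK II BCRP cells. Pheophorbide A was used at 0.5, 0.6, 0.8, 1.0 and 1.5 µM. Inhibitor was used at 0.178, 0.316, 0.562 and 1.00 µM, with a zero-inhibitor control.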

[15] = target: T3, ATP-dependent translocase ABCB1; experiment: Reversal of ABCB1-mediated multidrug resistance in human A2780/ADR cells assessed as resistance factor by measuring [GI50(resistant cell line without or with compound)/ GI50(sensitive cell line)] at 10 uM incubated for 72 hrs by MTT assay (reference value: 49); assay type: cell-based; in short: as §3

IC50 [1]: 2.38 µM
RatioGI50 [2]: 17
RatioGI50 [3]: 179
RatioGI50 [5]: 3
inhibition (INH) [6]: Active
inhibition at 1 min, 10 µM [7]: ≥ 20%
RatioGI50 [8]: 0.5
RatioGI50 [9]: 1.4
IC50 [11]: 5.04 µM
RatioGI50 [12]: 4.7
inhibition (INH) [14]: Active
RatioGI50 [15]: 4.1
SMILES: CC1CCc2c(sc3nc(-c4cccnc4)nc(N4CCN(C(C(N)=O)c5ccccc5)CC4)c23)C1 (stereo not given)
selectivity ratio [4]: 11.3
GI50 at 72 h [10]: 25.8 µM
GI50 at 72 h [13]: 27 µM
